Test results published in ChEMBL document CHEMBL3286357, “Design, synthesis and pharmacological evaluation of novel substituted quinoline-2-carboxamide derivatives as human dihydroorotate dehydrogenase (hDHODH) inhibitors and anticancer agents” (Eur J Med Chem, 2014).

Tests used:
[1] = Retention time of compound by HPLC analysis; type: physicochemical
[2] = tested on: A-375; assay: Antiproliferative activity against human A375 cells at 0.01 ug/ml for 24 hrs by MTT assay; type: functional; settings: A-375, 24 h
Procedure, shortened: (§1)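 HEP-3B or A-375 cells were grown in DMEM with 10% FBS, 5% HBSS, penicillin, streptomycin and amphotericin B at 37 C and 5% CO2. Cells were seeded at 2 × 10^4 per well and preincubated for 24 h. They were then exposed to ten 1:3 serial dilutions from a top concentration of 100, made from 2% DMSO stocks. MTT was added for 3 h, formazan was dissolved in DMSO, and A550 was read. Wells were run in triplicate across three independent experiments. IC50 came from dose-response curves.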

[3] = tested on: A-375; assay: Antiproliferative activity against human A375 cells at 0.02 ug/ml for 24 hrs by MTT assay; type: functional; settings: A-375, 24 h; procedure, shortened: as §1
[4] = tested on: A-375; assay: Antiproliferative activity against human A375 cells at 0.05 ug/ml for 24 hrs by MTT assay; type: functional; settings: A-375, 24 h; procedure, shortened: as §1
[5] = tested on: A-375; assay: Antiproliferative activity against human A375 cells at 0.14 ug/ml for 24 hrs by MTT assay; type: functional; settings: A-375, 24 h; procedure, shortened: as §1
[6] = tested on: A-375; assay: Antiproliferative activity against human A375 cells at 0.41 ug/ml for 24 hrs by MTT assay; type: functional; settings: A-375, 24 h; procedure, shortened: as §1
[7] = tested on: A-375; assay: Antiproliferative activity against human A375 cells at 1.23 ug/ml for 24 hrs by MTT assay; type: functional; settings: A-375, 24 h; procedure, shortened: as §1
[8] = tested on: A-375; assay: Antiproliferative activity against human A375 cells at 3.7 ug/ml for 24 hrs by MTT assay; type: functional; settings: A-375, 24 h; procedure, shortened: as §1
[9] = tested on: A-375; assay: Antiproliferative activity against human A375 cells at 11.11 ug/ml for 24 hrs by MTT assay; type: functional; settings: A-375, 24 h; procedure, shortened: as §1
[10] = tested on: A-375; assay: Antiproliferative activity against human A375 cells at 33.33 ug/ml for 24 hrs by MTT assay; type: functional; settings: A-375, 24 h; procedure, shortened: as §1
[11] = tested on: A-375; assay: Antiproliferative activity against human A375 cells at 100 ug/ml for 24 hrs by MTT assay; type: functional; settings: A-375, 24 h; procedure, shortened: as §1
[12] = Antiproliferative activity against human Hep3B cells at 0.01 ug/ml for 24 hrs by MTT assay; type: functional, Hep 3B2; procedure, shortened: as §1
[13] = Antiproliferative activity against human Hep3B cells at 0.02 ug/ml for 24 hrs by MTT assay; type: functional, Hep 3B2; procedure, shortened: as §1
[14] = Antiproliferative activity against human Hep3B cells at 0.05 ug/ml for 24 hrs by MTT assay; type: functional, Hep 3B2; procedure, shortened: as §1
[15] = Antiproliferative activity against human Hep3B cells at 0.14 ug/ml for 24 hrs by MTT assay; type: functional, Hep 3B2; procedure, shortened: as §1
[16] = Antiproliferative activity against human Hep3B cells at 0.41 ug/ml for 24 hrs by MTT assay; type: functional, Hep 3B2; procedure, shortened: as §1
[17] = Antiproliferative activity against human Hep3B cells at 1.23 ug/ml for 24 hrs by MTT assay; type: functional, Hep 3B2; procedure, shortened: as §1
[18] = Antiproliferative activity against human Hep3B cells at 3.7 ug/ml for 24 hrs by MTT assay; type: functional, Hep 3B2; procedure, shortened: as §1
[19] = Antiproliferative activity against human Hep3B cells at 11.11 ug/ml for 24 hrs by MTT assay; type: functional, Hep 3B2; procedure, shortened: as §1
[20] = Antiproliferative activity against human Hep3B cells at 33.33 ug/ml for 24 hrs by MTT assay; type: functional, Hep 3B2; procedure, shortened: as §1
[21] = Antiproliferative activity against human Hep3B cells at 100 ug/ml for 24 hrs by MTT assay; type: functional, Hep 3B2; procedure, shortened: as §1
[22] = tested on: A-375 (human melanoma); assay: Antiproliferative activity against human A375 cells for 24 hrs by MTT assay; settings: A-375, 24 h
[23] = tested on: HEP-3B (human hepatoma); assay: Antiproliferative activity against human Hep3B cells for 24 hrs by MTT assay
[24] = molecular target: Dihydroorotate dehydrogenase (quinone), mitochondrial (Homo sapiens, UniProt Q02127); assay: Inhibition of recombinant human DHODH activity after 20 mins by DCIP dye based colorimetric analysis in presence of 1 mM L-dihydroorotate and 0.1 mM CqD
Sequence of Dihydroorotate dehydrogenase (quinone), mitochondrial (Q02127 whole entry): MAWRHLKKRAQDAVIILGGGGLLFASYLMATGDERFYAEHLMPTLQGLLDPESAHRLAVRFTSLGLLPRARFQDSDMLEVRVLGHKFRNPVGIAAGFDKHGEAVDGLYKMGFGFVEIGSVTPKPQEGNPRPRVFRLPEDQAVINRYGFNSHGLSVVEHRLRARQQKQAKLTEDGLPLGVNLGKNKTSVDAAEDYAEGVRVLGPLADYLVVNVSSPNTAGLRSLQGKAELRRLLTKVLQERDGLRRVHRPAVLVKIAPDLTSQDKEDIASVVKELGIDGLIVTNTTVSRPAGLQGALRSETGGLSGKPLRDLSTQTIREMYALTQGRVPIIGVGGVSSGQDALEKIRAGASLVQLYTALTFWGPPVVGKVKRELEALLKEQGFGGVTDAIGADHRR

Retention_time [1] [min] | Compound | inhibition at 0.01 µg/mL [2] [%] | inhibition at 0.02 µg/mL [3] [%] | inhibition at 0.05 µg/mL [4] [%] | inhibition at 0.14 µg/mL [5] [%] | inhibition at 0.41 µg/mL [6] [%] | inhibition at 1.23 µg/mL [7] [%] | inhibition at 3.7 µg/mL [8] [%] | inhibition at 11.11 µg/mL [9] [%] | inhibition at 33.33 µg/mL [10] [%] | inhibition at 100 µg/mL [11] [%] | inhibition at 0.01 µg/mL [12] [%] | inhibition at 0.02 µg/mL [13] [%] | inhibition at 0.05 µg/mL [14] [%] | inhibition at 0.14 µg/mL [15] [%] | inhibition at 0.41 µg/mL [16] [%] | inhibition at 1.23 µg/mL [17] [%] | inhibition at 3.7 µg/mL [18] [%] | inhibition at 11.11 µg/mL [19] [%] | inhibition at 33.33 µg/mL [20] [%] | also measured
6.8 | CCOc1ccc2nc(C(=O)Nc3c(F)cc(-c4cccc(F)c4)cc3F)c(C)c(C(=O)O)c2c1 | 0.3 | 1.02 | 1.96 | 3.05 | 11.2 | 26.6 | 35.2 | 48.3 | 51.2 | 72.3 | -0.12 | 0.05 | 0.98 | 2.06 | 5.34 | 17.9 | 26.5 | 33.2 | 38.6 | inhibition at 100 µg/mL [21]: 65.3%; IC50 [22]: 5.8 µM; IC50 [23]: 14.9 µM; IC50 [24]: 2.83 µM
6.8 | Cc1c(C(=O)Nc2c(F)cc(-c3cccc(F)c3)cc2F)nc2ccc(C(F)(F)F)cc2c1C(=O)O | 0.12 | 0.37 | 1.04 | 2.56 | 7.82 | 18.3 | 27.8 | 45.4 | 51 | 61.3 | 0.2 | 1.15 | 1.68 | 2.13 | 6.42 | 17.2 | 21.3 | 31.2 | 43.3 | inhibition at 100 µg/mL [21]: 72.3%; IC50 [22]: 7.57 µM; IC50 [23]: 42.8 µM; IC50 [24]: 3.44 µM
7.4 | COc1ccc2nc(C(=O)Nc3ccc(-c4ccccc4)cc3)c(C)c(C(=O)O)c2c1 | 0.35 | 0.68 | 1.26 | 3.65 | 11.3 | 21.3 | 33.6 | 47.9 | 58.3 | 70.2 | -0.12 | 0.05 | 0.65 | 2.01 | 5.31 | 11.2 | 19.4 | 28.3 | 33.6 | inhibition at 100 µg/mL [21]: 72.5%; IC50 [22]: 9.43 µM; IC50 [23]: > 100 µM; IC50 [24]: 1.09 µM
6.9 | Cc1c(C(=O)Nc2c(F)cc(-c3cccc(F)c3)cc2F)nc2ccc(OC(F)(F)F)cc2c1C(=O)O | -0.11 | 0.95 | 1.06 | 3.06 | 15.2 | 24.4 | 37.9 | 42.4 | 53.1 | 68.8 | 0.45 | 1.22 | 3.05 | 7.28 | 15.3 | 21.2 | 29.8 | 37.3 | 46.2 | inhibition at 100 µg/mL [21]: 75.3%; IC50 [22]: 4.8 µM; IC50 [23]: 22 µM; IC50 [24]: 1.5 µM
